For series [1], the system named is HCT-116. As to the kind of experiment: Induction of apoptosis in human HCT116 cells assessed as early apoptotic cells at 0.5 uM by Annexin-V FITC/propidium iodide staining-based flow cytometry (reference value: 2.8 %). The series is classed as functional.
In series [2] the test system is Mus musculus. Briefly: Increase in LIFR expression in tumor tissue of BALB/cAnNCrl mouse xenografted with human HCT116 cells at 15 to 30 mg/kg, po administered on day 1 to day 19 measured on day 19 by immunohistochemical analysis. The format is functional, organism-based. In outline: (§1)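 HCT-116 xenograft mice were dosed orally at 15 or 30 mg/kg, or 30 mg/kg for reference agents, for 19 days, with vehicle or saline controls. Tumor sections were stained for Ki-67, c-Myc, Ac-H3, BRD4, LC3-II, LIFR and p-STAT3 by immunohistochemistry, and TUNEL staining was used as the apoptosis marker.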
Background: In xenograft studies the graft and the host belong to different species.

A short description of series [3]: AUC (0 to infinity) in Sprague-Dawley rat at 30 mg/kg, iv administered as bolus dose measured up to 1440 mins by UPLC-QTOF/MS analysis. The format is ADME, organism-based. The arrangement: dose 30 mg/kg, route intravenous, time infinity. The conditions noted are these: in vivo.
Series [4] has as its target Bromodomain-containing protein 2 (Homo sapiens, UniProt P25440). As to the kind of experiment: Inhibition of human recombinant His-tagged BRD2 BD1 domain expressed in Escherichia coli BL21(DE3)-R3-pRARE2 cells by AlphaScreen assay. For orientation: Alpha assays give light when donor and acceptor beads are brought close together.
Series [5] addresses T1, Bromodomain-containing protein 4 (Homo sapiens, UniProt O60885). Briefly: Inhibition of BRD4 in human HCT116 cells assessed as induction of autophagy by measuring increase in cleavage of LC3-I to LC3-II measured after 24 hrs by Western blot analysis. The series is classed as cell-based. On the technique in general: Immunoblotting shows a protein as a band on a membrane.
The subject of series [6] is HCT-116. Briefly: Induction of apoptosis in human HCT116 cells assessed as early apoptotic cells at 0.2 uM by Annexin-V FITC/propidium iodide staining-based flow cytometry (reference value: 2.8 %). The series is classed as functional.
Series [7] concerns the target T1, Bromodomain-containing protein 4. As to the kind of experiment: Inhibition of BRD4 in human HCT116 cells assessed as reduction in C-myc level at 0.2 to 0.5 uM measured after 24 hrs by Western blot analysis. The series is classed as cell-based.
The target is the same in series [8]. Briefly: Inhibition of BRD4 in human HCT116 cells assessed as induction of autophagy by measuring p62 degradation at 0.5 uM measured after 24 hrs by Western blot analysis. The format is cell-based.
Series [9] is described as follows: Half life in Sprague-Dawley rat at 30 mg/kg, po measured up to 1440 mins by UPLC-QTOF/MS analysis. The series is classed as ADME, organism-based. The conditions noted are these: in vivo.
In series [10] the test system is HCT-116. As to the kind of experiment: Induction of apoptotic cell death in human HCT116 cells by Annexin-V FITC/propidium iodide staining-based flow cytometry. The series is classed as functional.
Series [11] relates to HCT-116. As to the kind of experiment: Induction of apoptosis in human HCT116 cells assessed as viable cells at 0.5 uM by Annexin-V FITC/propidium iodide staining-based flow cytometry (reference value: 93.4 %). The series is classed as functional. The conditions noted are these: read-out: Activity.
Series [12] relates to Mus musculus. Briefly: In vivo inhibition of BRD4 in BALB/cAnNCrl mouse xenografted with human HCT116 cells assessed as decrease in c-Myc expression in tumor tissue at 15 to 30 mg/kg, po administered on day 1 to day 19 measured on day 19 by immunohistochemical analysis. The format is functional, organism-based. In outline: as §1
Series [13] is described as follows: AUC (0 to infinity) in Sprague-Dawley rat at 30 mg/kg, po measured up to 1440 mins by UPLC-QTOF/MS analysis. The series is classed as ADME, organism-based. The arrangement: dose 30 mg/kg, route oral, time infinity. The conditions noted are these: in vivo.

SMILES strings stand for the structures. Calls of active or inactive are those of the source. The rule behind the calls is not given here.

Chain of Bromodomain-containing protein 2 (P25440 whole entry, the tested form may be a part): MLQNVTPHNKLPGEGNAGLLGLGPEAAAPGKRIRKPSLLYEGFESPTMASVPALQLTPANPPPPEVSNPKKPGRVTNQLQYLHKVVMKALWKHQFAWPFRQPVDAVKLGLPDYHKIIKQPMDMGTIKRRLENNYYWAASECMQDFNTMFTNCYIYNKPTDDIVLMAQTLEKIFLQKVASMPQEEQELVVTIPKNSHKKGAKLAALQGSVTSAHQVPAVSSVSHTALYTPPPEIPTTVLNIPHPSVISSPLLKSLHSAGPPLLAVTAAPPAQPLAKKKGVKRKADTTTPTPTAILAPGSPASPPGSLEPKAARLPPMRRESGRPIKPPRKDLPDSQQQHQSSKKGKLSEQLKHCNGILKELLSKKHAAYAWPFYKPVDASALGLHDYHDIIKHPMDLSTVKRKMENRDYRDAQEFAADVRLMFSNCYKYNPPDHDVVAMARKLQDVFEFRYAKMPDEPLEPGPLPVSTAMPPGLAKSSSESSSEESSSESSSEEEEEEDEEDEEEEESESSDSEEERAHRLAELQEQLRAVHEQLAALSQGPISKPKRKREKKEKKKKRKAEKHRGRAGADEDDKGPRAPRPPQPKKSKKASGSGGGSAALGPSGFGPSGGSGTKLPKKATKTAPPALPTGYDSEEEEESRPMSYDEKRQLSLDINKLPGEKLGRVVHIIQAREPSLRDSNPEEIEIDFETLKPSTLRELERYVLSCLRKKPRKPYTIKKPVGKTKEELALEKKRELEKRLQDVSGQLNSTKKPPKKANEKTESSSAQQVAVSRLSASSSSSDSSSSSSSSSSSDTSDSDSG

As to `Cc1cc(-c2nc3sc4c(c3c(=O)[nH]2)CCN(C)C4)cc(C)c1OCCCCCC(=O)NO`, the Activity was 9.54% in series [1], 8.2% in series [6] and “Dose-dependent effect” in series [10]. In addition, the result in series [2] was inactive. Further, the AUC(0-inf) in [3] is 156 µg·h/mL; in series [13] it was 63.3 µg·h/mL. In addition, the IC50 in series [4] is 16.4 µM. Also, the inhibition result in series [5] was “Dose-dependent effect”. Moreover, the inhibition entry in series [7], in series [8] and in [12] was “Active” throughout. In series [9], this compound gave a half-life of 4.8 h. Further, the viability at 0.5 µM in series [11] is 44.9%.

By AUC(0-inf) is commonly meant total exposure, with the tail of the curve extrapolated. High values mean high exposure, low ones low exposure. The term IC50 denotes the concentration needed to halve the response being measured. As usually defined, the half-life is how long it takes for the measured level to halve. Low readings indicate rapid decline, high ones slow decline.

The values are drawn from ChEMBL document CHEMBL4342471, “Discovery of Thieno[2,3-d]pyrimidine-Based Hydroxamic Acid Derivatives as Bromodomain-Containing Protein 4/Histone Deacetylase Dual Inhibitors Induce Autophagic Cell Death in Colorectal Carcinoma Cells” (J Med Chem, 2020).
